These results are taken from paper PMC9260854 (Biochemistry, 2022).

Where a chain is given by its changes, count along the chain named. Where two headings read alike, the source gives them in different places.

The test system of data set [1] is SULT2B1b. The following applies: cited from earlier work.
Data set [2] addresses T1, SULT2B1b S347D (Homo sapiens, UniProt O00204, S347D).
T1 sequence (O00204 1-365 S347D): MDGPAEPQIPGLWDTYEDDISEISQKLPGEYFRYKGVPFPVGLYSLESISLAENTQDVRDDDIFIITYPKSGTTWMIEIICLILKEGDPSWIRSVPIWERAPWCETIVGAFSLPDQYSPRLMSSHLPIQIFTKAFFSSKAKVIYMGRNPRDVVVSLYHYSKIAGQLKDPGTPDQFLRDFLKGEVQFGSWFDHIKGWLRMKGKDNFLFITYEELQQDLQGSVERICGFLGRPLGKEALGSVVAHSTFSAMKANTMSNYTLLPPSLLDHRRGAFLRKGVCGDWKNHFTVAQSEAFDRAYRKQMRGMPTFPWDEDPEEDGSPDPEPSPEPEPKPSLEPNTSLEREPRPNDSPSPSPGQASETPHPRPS
The experiment in a line: Initial-rate 1-HP sulfonation. The following applies: for Ki: read-out: Ki 7-DH.

Data set [3] has as its target T1, SULT2B1b S347D. Briefly: Equilibrium binding via intrinsic fluorescence. In outline: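 Intrinsic fluorescence titrations of purified His/GST/MBP-tag-cleaved enzyme, excitation 290 nm, in KPO4 (50 mM), pH 7.5, 25 ± 2 °C. […] Triplicate averaged data were fit to a single-site-per-monomer model.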
For data set [4], the target named is T1, SULT2B1b S347D. The experiment in a line: Stopped-flow ligand-binding studies.
Data set [5] has as its target T2, SULT2B1b, S347D, W13A (Homo sapiens, UniProt O00204, S347D/W13A).
T2 sequence (O00204 1-365 W13A/S347D): T1 sequence (O00204 1-365 S347D) with W13A
Briefly: Initial-rate parameters, direct-contact mutant W13A. The following applies: read-out: Km PAPS; W13A; saturating 1-HP (100 μM); (−) quercetin.

In data set [6] the target is T3, SULT2B1b, S347D, W98A (Homo sapiens, UniProt O00204, S347D/W98A).
T3 sequence (O00204 1-365 W98A/S347D): T1 sequence (O00204 1-365 S347D) with W98A
The experiment in a line: Initial-rate parameters, direct-contact mutant W98A. The settings on record: read-out: Km PAPS; W98A; saturating 1-HP (100 μM); (−) quercetin.

Data set [7] deals with T4, SULT2B1b, S347D, Y257A (Homo sapiens, UniProt O00204, S347D/Y257A).
T4 sequence (O00204 1-365 Y257A/S347D): T1 sequence (O00204 1-365 S347D) with Y257A
Briefly: Initial-rate parameters, direct-contact mutant Y257A. The following applies: read-out: Km PAPS; Y257A; saturating 1-HP (100 μM); (−) quercetin.

The test system of data set [8] is Oc1ccc2ccc3cccc4ccc1c2c34. The experiment in a line: Initial-rate parameters, non DTNB-reactive scaffold. The settings on record: other: NR; saturating PAPS (300 μM); 25.0 °C. It is filed as biochemical, human.
In data set [9] the test system is Oc1ccc2ccc3cccc4ccc1c2c34. The experiment in a line: purified protein, by the assay type. The settings on record: saturating PAPS (300 μM), (−) quercetin, pH 7.5, 25.0 °C.
The subject of data set [10] is Oc1ccc2ccc3cccc4ccc1c2c34. The experiment in a line: Initial-rate parameters, spin-labeled mutant 21. It is filed as biochemical, human. The following applies: other: spin label at 21; saturating PAPS (300 μM); 25.0 °C.
Data set [11] has as its system Oc1ccc2ccc3cccc4ccc1c2c34. Briefly: Initial-rate parameters, spin-labeled mutant 171. Type of data set: biochemical, human. The settings on record: other: spin label at 171; saturating PAPS (300 μM); 25.0 °C.
The subject of data set [12] is Oc1ccc2ccc3cccc4ccc1c2c34. The experiment in a line: Initial-rate parameters, spin-labeled mutant 247. The following applies: other: spin label at 247; saturating PAPS (300 μM); 25.0 °C. Type of data set: biochemical, human.

Consider `CC(C)CCC[C@@H](C)[C@H]1CC[C@H]2C3=CC=C4C[C@@H](O)CC[C@]4(C)[C@H]3CC[C@]12C` [7-DH, 7-dehydrocholesterol], for which the SULT2B1b substrate result in data set [1] is given as “neither of which is a SULT2B1b substrate”. For the same compound, in [2] (PAPS 30 μM, 1-HP 100 μM), the “α (fraction turnover at saturation), 7-DH” value is listed as 0.11 ± 0.02. Further, the Ki turned out to be 110 nM in data set [2] and 110 ± 7 nM in data set [2] (PAPS 30 μM, 1-HP 100 μM, noncompetitive partial-inhibition model).
In the case of `CC(C)=CCC[C@@H](C)[C@H]1CC[C@H]2[C@@H]3CC=C4C[C@@H](O)CC[C@]4(C)[C@H]3CC[C@]12C` [24-DH, 24-dehydrocholesterol], the SULT2B1b substrate result in data set [1] was “neither of which is a SULT2B1b substrate”. Further, the “inhibition of SULT2B1b turnover” value in data set [2] (concentrations as high as 10 μM) is recorded as “does not inhibit”.
`Nc1ncnc2c1ncn2[C@@H]1O[C@H](COP(=O)(O)O)[C@@H](OP(=O)(O)O)[C@H]1O` [PAP, 3′-phosphoadenosine 5′-phosphate] showed a Kd in data set [3] of 380 nM.
Turning to `Nc1ncnc2c1ncn2[C@@H]1O[C@H](COP(=O)(O)OS(=O)(=O)O)[C@@H](OP(=O)(O)O)[C@H]1O` [PAPS, 3′-phosphoadenosine 5′-phosphosulfate], the “increase of PAPS affinity” value in [3] (at saturating quercetin) was 12 fold. Also, in data set [4] ((−) Quc), the koff was 3.0 (0.2) s^−1 and the kon is given as 8.0 (0.3)^1 μM^−1s^−1. For the same compound, the “rate constant for release of PAPS” value in data set [4] (absence of quercetin) was found to be 3.0 ± 0.2 s⁻¹. Moreover, in [4] (at saturating quercetin), the “decrease of koff PAPS” value was determined as 14 fold and the “rate constant for PAPS release” value is 0.22 ± 0.2 s⁻¹. In [4] (read-out: Kd PAPS (koff/kon), (−) Quc), the Kd came out at 380 nM. In addition, the Km in data set [5] amounted to 0.36 µM. Further, the Km in [6] amounted to 0.31 µM. Further, in data set [7], the Km was determined as 0.37 µM.
Turning to “SULT2B1b C81S, C225S, C278S, S347D (Homo sapiens; C225S/C278S/C81S/S347D)”, in data set [8], the Km is recorded as 3.5 (0.2) μM and the kcat is 3.3 s⁻¹.
For SULT2B1b S347D (Homo sapiens; S347D), in [9] (other: WT), the Km was 3.8 (0.3) μM and the kcat stood at 3.4 s⁻¹.
Take “SULT2B1b S347D spin-labeled at residue 21 (Homo sapiens; C225S/C278S/C81S/S21C/S347D)”: in [10], the Km is recorded as 4.2 (0.3) μM and the kcat came to 3.6 s⁻¹.
As for “SULT2B1b S347D spin-labeled at residue 171 (Homo sapiens; C225S/C278S/C81S/S347D/T171C)”, in data set [11], the Km is 4.1 (0.2) μM and the kcat came to 3 s⁻¹.
As to “SULT2B1b S347D spin-labeled at residue 247 (Homo sapiens; C225S/C278S/C81S/S247C/S347D)”, in data set [12], the Km was 3.6 (0.3) μM and the kcat worked out at 3.5 s⁻¹.
As for “SULT2B1b, S347D, W13A (Homo sapiens; S347D/W13A)”, the Km in data set [9] (other: W13A) was 4.2 (0.3) μM.
Take “SULT2B1b, S347D, W98A (Homo sapiens; S347D/W98A)”: the Km in data set [9] (other: W98A) is given as 3.6 (0.2) μM.
Consider “SULT2B1b, S347D, Y257A (Homo sapiens; S347D/Y257A)”, for which the Km in data set [9] (other: Y257A) is reported as 4.0 (0.3) μM.

The Ki is the equilibrium dissociation constant of an inhibitor or competing ligand from its target. As a reminder, the kcat is the maximal rate divided by the concentration of active sites.
